According to ChEMBL document CHEMBL1255444, “In vitro antibacterial activities of JNJ-Q2, a new broad-spectrum fluoroquinolone” (Antimicrob Agents Chemother, 2010):
Values after ≈ are worked out from the molar mass of the structure shown. Active and inactive are the calls of the source. The calls are words filed in the database; no cut-off is given here.

Experiments:
Streptococcus pneumoniae [1] = assay: Antibacterial activity against Streptococcus pneumoniae isolate OC7376 by broth microdilution method; format: functional
Outline: (§1)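 CLSI M07-A7 broth microdilution MIC. Medium was cation-adjusted Mueller-Hinton broth. For S. pneumoniae it was Mueller-Hinton supplemented with 5% lysed horse blood. CLSI quality-control strains were included as appropriate.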

Citrobacter freundii = assay: Antibacterial activity against Citrobacter freundii by broth microdilution method; format: functional
Outline: (§2)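 MICs by CLSI M07-A7 broth microdilution in cation-adjusted Mueller-Hinton medium. For S. pneumoniae the medium was supplemented with 5% lysed horse blood. CLSI quality control strains were run alongside as appropriate.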

Escherichia coli = assay: Antibacterial activity against ciprofloxacin-susceptible, -intermediate Escherichia coli by broth microdilution method; format: functional
Staphylococcus aureus [2] = assay: Antibacterial activity against methicillin-resistant Staphylococcus aureus by broth microdilution method; format: functional; outline: as §1
Staphylococcus aureus [3] = assay: Antibacterial activity against methicillin-resistant Staphylococcus aureus isolate OC8530 harboring gyrA S84L and parC I143V mutant gene assessed as log reduction in bacterial growth at 4 times MIC measured at 24 hrs by time-kill assay; format: functional
Outline: (§3)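 Time-kill in cation-adjusted Mueller-Hinton broth. […] Samples were taken up to 24 h, serially diluted onto TSA and counted after 20–24 h at 37°C. Result is log10 decrease at 24 h from the starting inoculum; detection limit 100 CFU.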

Streptococcus pneumoniae [4] = assay: Antibacterial activity against Streptococcus pneumoniae isolate OC6610 by broth microdilution method; format: functional; outline: as §1
Klebsiella pneumoniae = assay: Antibacterial activity against Klebsiella pneumoniae by broth microdilution method; format: functional; outline: as §2
Streptococcus pneumoniae [5] = assay: Antibacterial activity against Streptococcus pneumoniae isolate OC6610 assessed as log reduction in bacterial growth at 4 times MIC measured at 24 hrs by time-kill assay; format: functional
Outline: (§4)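 Drug was diluted from 50× stocks made in water or acidified water. Samples were taken at 6 and 24 h and serially diluted onto TSA-5% sheep blood plates. Plates were incubated 20–24 h at 37°C in 5% CO2 before counting CFU. Log10 titer change is given relative to the starting inoculum.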

Enterobacter cloacae = assay: Antibacterial activity against Enterobacter cloacae by broth microdilution method; format: functional
Staphylococcus aureus [6] = assay: Antibacterial activity against methicillin-resistant Staphylococcus aureus isolate OC8530 harboring gyrA S84L and parC I143V mutant gene by broth microdilution method; format: functional
Outline: (§5)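 CLSI M07-A7 broth microdilution MIC in cation-adjusted Mueller-Hinton medium. For S. pneumoniae the medium was supplemented with 5% lysed horse blood. CLSI quality-control strains were included as appropriate.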

Streptococcus pneumoniae [7] = assay: Antibacterial activity against penicillin-resistant Streptococcus pneumoniae by broth microdilution method; format: functional, organism-based; outline: as §5
Streptococcus pneumoniae [8] = assay: Antibacterial activity against erythromycin-resistant Streptococcus pneumoniae by broth microdilution method; format: functional, organism-based; outline: as §1
Staphylococcus aureus [9] = assay: Antibacterial activity against methicillin-resistant Staphylococcus aureus isolate OC15425 harboring gyrA S84L and parC S80F mutant gene by agar dilution method; format: functional
Outline: (§6)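 MICs for the resistance-selection studies were determined by CLSI agar dilution on Mueller-Hinton medium. For S. pneumoniae the medium was supplemented with 5% lysed horse blood. For MRSA fluctuation-assay strains an arithmetic agar dilution scheme was used for a more precise MIC.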

Staphylococcus aureus [10] = assay: Antibacterial activity against methicillin-resistant Staphylococcus aureus isolate OC8525 harboring wild type quinolone resistance-determining region by broth microdilution method; format: functional
Staphylococcus aureus [11] = assay: Antibacterial activity against methicillin-resistant Staphylococcus aureus isolate OC11521 harboring gyrA S84L/S85P, parC E84G mutant gene assessed as log reduction in bacterial growth at 2 times MIC measured at 24 hrs by time-kill assay; format: functional
Outline: (§7)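 Overnight MRSA cultures were diluted into fresh cation-adjusted Mueller-Hinton broth to about 5 × 10^6 CFU/ml. […] Samples were plated serially diluted on trypticase soy agar, and CFU were counted after 20-24 h at 37°C. Value is the log10 decrease at 24 h from the starting inoculum; detection limit 100 CFU.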

Streptococcus pneumoniae [12] = assay: Antibacterial activity against Streptococcus pneumoniae isolate OC6790 assessed as log reduction in bacterial growth at 2 times MIC measured at 6 hrs by time-kill assay; format: functional; outline: as §4
Staphylococcus aureus [13] = assay: Antibacterial activity against methicillin-resistant Staphylococcus aureus isolate OC2838 assessed as log reduction in bacterial growth at 2 times MIC measured at 24 hrs by time-kill assay; format: functional; outline: as §7
Streptococcus pneumoniae [14] = assay: Antibacterial activity against Streptococcus pneumoniae OC7453 harboring gyrA S81F mutant gene by agar dilution method; format: functional; outline: as §6
Streptococcus pneumoniae [15] = assay: Antibacterial activity against Streptococcus pneumoniae isolate OC7368 assessed as log reduction in bacterial growth at 4 times MIC measured at 6 hrs by time-kill assay; format: functional; outline: as §4
[16] = Plasma protein binding in rat infected with gram-positive bacteria; format: ADME, cell-free; conditions: read-out: PPB (converted)
Streptococcus pneumoniae [17] = assay: Antibacterial activity against Streptococcus pneumoniae isolate OC6790 by broth microdilution method; format: functional; outline: as §1
Staphylococcus aureus [18] = assay: Antibacterial activity against methicillin-resistant Staphylococcus aureus isolate OC2838 by broth microdilution method; format: functional; outline: as §1
Staphylococcus aureus [19] = assay: Antibacterial activity against methicillin-resistant Staphylococcus aureus isolate OC8525 harboring wild type quinolone resistance-determining region assessed as log reduction in bacterial growth at 4 times MIC measured at 24 hrs by time-kill assay; format: functional; outline: as §3
Streptococcus pneumoniae [20] = assay: Antibacterial activity against Streptococcus pneumoniae isolate OC7368 assessed as log reduction in bacterial growth at 4 times MIC measured at 24 hrs by time-kill assay; format: functional; outline: as §4
Staphylococcus aureus [21] = assay: Antibacterial activity against methicillin-resistant Staphylococcus aureus isolate OC8530 harboring gyrA S84L and parC I143V mutant gene assessed as log reduction in bacterial growth at 2 times MIC measured at 24 hrs by time-kill assay; format: functional; outline: as §3
Staphylococcus aureus [22] = assay: Antibacterial activity against methicillin-susceptible Staphylococcus aureus by broth microdilution method; format: functional
Streptococcus pneumoniae [23] = assay: Antibacterial activity against Streptococcus pneumoniae isolate OC6585 assessed as log reduction in bacterial growth at 4 times MIC measured at 24 hrs by time-kill assay; format: functional; outline: as §4
Staphylococcus aureus [24] = assay: Antibacterial activity against methicillin-resistant Staphylococcus aureus isolate OC12501 by broth microdilution method; format: functional; outline: as §1
Streptococcus pneumoniae [25] = assay: Ratio of Moxifloxacin MIC90 to compound MIC90 for ciprofloxacin-resistant Streptococcus pneumoniae; format: functional
Streptococcus pneumoniae [26] = assay: Ratio of Ciprofloxacin MIC90 to compound MIC90 for ciprofloxacin-resistant Streptococcus pneumoniae; format: functional
Streptococcus pneumoniae [27] = assay: Antibacterial activity against ciprofloxacin-resistant Streptococcus pneumoniae by broth microdilution method; format: functional; outline: as §1
Streptococcus pneumoniae [28] = assay: Antibacterial activity against Streptococcus pneumoniae isolate OC7189 assessed as log reduction in bacterial growth at 2 times MIC measured at 6 hrs by time-kill assay; format: functional; outline: as §4
Staphylococcus aureus [29] = assay: Antibacterial activity against methicillin-resistant Staphylococcus aureus isolate OC17042 harboring gyrA S84L/G106D, parC S80F and parE D732N mutant gene assessed as log reduction in bacterial growth at 4 times MIC measured at 24 hrs by time-kill assay; format: functional; outline: as §7
Streptococcus pneumoniae [30] = assay: Antibacterial activity against Streptococcus pneumoniae isolate OC6608 assessed as log reduction in bacterial growth at 4 times MIC measured at 6 hrs by time-kill assay; format: functional; outline: as §4
Streptococcus pneumoniae [31] = assay: Antibacterial activity against Streptococcus pneumoniae isolate OC6790 assessed as log reduction in bacterial growth at 4 times MIC measured at 24 hrs by time-kill assay; format: functional; outline: as §4

COc1c(N2CCC/C(=C(\F)CN)C2)c(F)cc2c(=O)c(C(=O)O)cn(C3CC3)c12 [ACORAFLOXACIN]
MIC (Streptococcus pneumoniae [1]): 0.12 µg/mL (≈ 0.286 µM) | MIC50 (Citrobacter freundii): 2 µg/mL (≈ 4.77 µM) | MIC90 (Citrobacter freundii): 8 µg/mL (≈ 19.1 µM) | MIC50 (Escherichia coli): 0.06 µg/mL (≈ 0.143 µM) | MIC90 (Escherichia coli): 0.25 µg/mL (≈ 0.596 µM) | MIC50 (Staphylococcus aureus [2]): 0.12 µg/mL (≈ 0.286 µM) | MIC90 (Staphylococcus aureus [2]): 0.25 µg/mL (≈ 0.596 µM) | deltalog10CFU/ml (Staphylococcus aureus [3]): 6.3 | MIC (Streptococcus pneumoniae [4]): 0.5 µg/mL (≈ 1.19 µM) | MIC50 (Klebsiella pneumoniae): 0.12 µg/mL (≈ 0.286 µM) | MIC90 (Klebsiella pneumoniae): 0.25 µg/mL (≈ 0.596 µM) | deltalog10CFU/ml (Streptococcus pneumoniae [5]): 6.9 | MIC50 (Enterobacter cloacae): 0.12 µg/mL (≈ 0.286 µM) | MIC90 (Enterobacter cloacae): 0.12 µg/mL (≈ 0.286 µM) | MIC (Staphylococcus aureus [6]): 0.25 µg/mL (≈ 0.596 µM) | Activity (Streptococcus pneumoniae [7]): Active | Activity (Streptococcus pneumoniae [8]): Active | MIC (Staphylococcus aureus [9]): 0.12 µg/mL (≈ 0.286 µM) | MIC (Staphylococcus aureus [10]): 0.008 µg/mL (≈ 0.0191 µM) | deltalog10CFU/ml (Staphylococcus aureus [11]): 2.3 | deltalog10CFU/ml (Streptococcus pneumoniae [12]): 3.6 | deltalog10CFU/ml (Staphylococcus aureus [13]): 4.1 | MIC (Streptococcus pneumoniae [14]): 0.03 µg/mL (≈ 0.0715 µM) | deltalog10CFU/ml (Streptococcus pneumoniae [15]): 3.7 | fraction unbound [16]: 0.44 | MIC (Streptococcus pneumoniae [17]): 0.12 µg/mL (≈ 0.286 µM) | MIC (Staphylococcus aureus [18]): 0.25 µg/mL (≈ 0.596 µM) | deltalog10CFU/ml (Staphylococcus aureus [19]): 5 | deltalog10CFU/ml (Streptococcus pneumoniae [20]): 6.9 | deltalog10CFU/ml (Staphylococcus aureus [21]): 6.3 | MIC50 (Staphylococcus aureus [22]): 0.015 µg/mL (≈ 0.0358 µM) | MIC90 (Staphylococcus aureus [22]): 0.015 µg/mL (≈ 0.0358 µM) | deltalog10CFU/ml (Streptococcus pneumoniae [23]): 6.6 | MIC (Staphylococcus aureus [24]): 0.06 µg/mL (≈ 0.143 µM) | Ratio (Streptococcus pneumoniae [25]): 9 | Ratio (Streptococcus pneumoniae [26]): 9 | MIC50 (Streptococcus pneumoniae [27]): 0.12 µg/mL (≈ 0.286 µM) | MIC90 (Streptococcus pneumoniae [27]): 0.25 µg/mL (≈ 0.596 µM) | deltalog10CFU/ml (Streptococcus pneumoniae [28]): 4 | deltalog10CFU/ml (Staphylococcus aureus [29]): 3.5 | deltalog10CFU/ml (Streptococcus pneumoniae [30]): 4.7 | deltalog10CFU/ml (Streptococcus pneumoniae [31]): 6.8
